MT1-MMP txn act = activates MT1-MMP transcription; HT1080 MT1-MMP promoter luciferase reporter, luminescence, overnight; stronger effect = higher value; activation factor at 10 µM; 86,000 compounds, 0.16% hits; AID 750;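 active = activation factor of at least 2 for MT1-MMP transcription at 10 µM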
HEK293 NFkB inh = inhibitors of the PMA/ionomycin-induced NF-kB reporter in HEK293 cells; HEK-293 NF-kB luciferase reporter, luminescence; inhibition, % at 3 µM; 62,000 compounds, 0.21% hits;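 active = inhibition above the mean of all tested compounds plus 3 SD, cut at about 40% in these data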;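 note: 0% = stimulated DMSO wells and 100% = 10 µM reference inhibitor 5653914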
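Material: HEK-293 cells with stable firefly luciferase reporter driven by four HIV NF-kB elements / Also added: PMA plus ionomycin mix as NF-kB-activating stimulus / Compound dosing: 3 µM once, 0.30% DMSO / Times: 1 h pretreatment, 16 h stimulation, 37 °C / Signal: luminescence / Evaluation: per-plate % inhibition versus controls / Benchmarks: DMSO and 10 µM reference inhibitor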
SF-1 act = activates the human nuclear receptor SF-1. 65,000 compounds, 1.9% hits. activation, % at 10 µM. CHO-K1 Gal4-SF-1 LBD luciferase reporter; % increase over DMSO SF-1-specific signal. Q13285;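 active = activation above the mean activation of all tested compounds plus 3 SD, cut at about 50% in these data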
Target sequence (Q13285 whole entry, looked up, the tested form may be a part): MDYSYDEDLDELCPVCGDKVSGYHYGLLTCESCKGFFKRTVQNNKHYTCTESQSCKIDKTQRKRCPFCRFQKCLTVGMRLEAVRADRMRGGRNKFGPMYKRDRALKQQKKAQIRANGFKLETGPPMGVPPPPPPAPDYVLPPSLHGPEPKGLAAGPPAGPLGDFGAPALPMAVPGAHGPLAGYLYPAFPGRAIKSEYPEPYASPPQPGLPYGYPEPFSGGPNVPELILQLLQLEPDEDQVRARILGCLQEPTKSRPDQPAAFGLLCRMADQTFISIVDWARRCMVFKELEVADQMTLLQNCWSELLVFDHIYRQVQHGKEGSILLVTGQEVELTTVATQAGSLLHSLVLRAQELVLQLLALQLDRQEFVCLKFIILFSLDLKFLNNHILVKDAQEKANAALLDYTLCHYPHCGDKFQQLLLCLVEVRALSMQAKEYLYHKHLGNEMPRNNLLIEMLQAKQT
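Test system: CHO-K1 cells co-transfected with Gal4 DBD–human SF-1 LBD, 5xGal4 luciferase reporter. Quantity: 4,000 cells per well. Compound: 10 µM only. Incubation: compound added 1 h post-seeding, 20 h exposure at 37 °C, 5% CO2. Detection: SteadyLite luciferase luminescence. Replication: one test per compound.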
RORa activator = activates the human nuclear receptor RORA. P35398. CHO-K1 Gal4-RORA LBD luciferase reporter, luminescence; percent increase over mock-subtracted basal signal. activation, % at 10 µM. 65,000 compounds, 1.5% hits. AID 560;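 active = activation above the mean of all tested compounds plus 3 SD, cut at about 49% in these data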;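 note: 0% = DMSO-treated RORA cells and 100% = added signal equal to DMSO minus mock-transfected cells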
Jurkat viability = reduces viability or proliferation of Jurkat cells. AID 463. Jurkat E6.1 viability, ATP luminescence, 48 h. inhibition, % at 4 µM. 56,000 compounds, 1.2% hits;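 active = inhibition above the mean inhibition of all tested compounds plus 3 SD, cut at about 28% in these data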
* = called active by the depositor; x = no result shown. An excerpt weighted towards active compounds, which were near 2.9% of everything screened.

SMILES	MT1-MMP txn act	HEK293 NFkB inh	SF-1 act	RORa activator	Jurkat viability
COc1ccc2c(Cl)c(C(=O)NCCCn3ccnc3)sc2c1	1	0	10	17	12
Cc1ccc(-c2nnc(-c3ccc(Br)cc3)o2)o1	1.3	-32	75*	25	3
Cc1ccccc1-c1nnc(-c2ccccc2)o1	1.4	-30	46	2	-3
CCOC(=O)Nc1cc(=O)c2ccccc2o1	1.1	12	2	11	90*
COc1cc(C(=O)N2CCN(c3ncnc4sc(C)c(C)c34)CC2)cc(OC)c1OC	1.1	26	-33	-22	76*
CCCCC(=O)c1ccc(O)cc1O	1.3	x	x	x	x
C=CCNc1ncnc2c1cnn2-c1ccc(Cl)cc1	1.6	-42	50*	28	3
CCN(C(=O)CCN1C(=O)c2ccccc2C1=O)C1CCCCC1	1.1	2	-22	9	-5
COCCNC(=O)Cn1c(=O)n(C)c2ccccc21	1.1	x	x	x	x
O=C(Nc1ccc(Cl)c(Cl)c1)N1CC=CCC1	1.9	-25	55*	58*	4
Cc1csc(NC(=O)c2ccoc2C)n1	1.5	1	56*	38	3
C=CCSc1n[nH]c(-c2ccccc2)n1	1.4	x	x	x	x
Cc1csc(NC(=O)c2cc3c(s2)CCC3)n1	0.3	-24	-12	-4	x
Cc1ccc(-c2nn(-c3ccccc3)cc2CN(Cc2ccccc2)C(=O)c2ccco2)o1	1.1	x	x	x	x
Cc1ccc(NC(=O)c2nnn(-c3cc(C)cc(C)c3)c2N)cc1	1.3	2	70*	66*	0
CC(C)(C)C1CCc2onc(C(=O)Nc3cccnc3)c2C1 (centres undefined)	1	24	-15	8	7
Nc1nc(-c2ccccc2)nc(-c2ccccc2O)n1	1.2	3	26	-1	0
COc1cccc(C2C=C(c3ccc(OC)cc3OC)Nc3nnnn32)c1 (centres undefined)	1.2	-1	-6	-9	41*
Cc1ccc(N2C(=O)c3ccc(N)cc3C2=O)cc1C	1.8	-28	64*	107*	-7
COc1cccc(C2=CC(c3ccccc3)n3nnnc3N2)c1 (centres undefined)	1.2	x	26	79*	x
CCC/C=C(\CCC)C(NC(=O)C(C)(C)C)c1ccc(C(=O)OC)cc1 (centres undefined)	1.1	x	x	x	x
CC1CCN(Cc2nc(-c3ccccc3)no2)CC1	1.5	-19	51*	19	2
CCn1c(C)nc2cc(C(=O)OC(C(F)(F)C(F)F)C(F)(F)C(F)F)ccc21	2.2*	9	-23	-12	1
CCn1c(=S)sc2nc(C)sc21	0.8	9	4	-8	-1
CC1(C)CC(=O)c2cnc(N)nc2C1	2.4*	x	x	x	x
SMILES	MT1-MMP txn act	HEK293 NFkB inh	SF-1 act	RORa activator	Jurkat viability
CCn1c(SCC(=O)c2cccs2)nnc1-c1ccco1	1.3	0	54*	7	-8
Cc1cc(C)cc(NC2=NC3(CCCCC3)N=C(N)N2)c1	1.1	-4	-12	8	66*
c1ccc(-c2noc(C34CC5CC(CC(C5)C3)C4)n2)cc1	1.2	x	x	x	x
Nc1nnnn1/N=C/C(Br)=C/c1ccccc1	1.6	10	-96	-77	84*
O=C(OCc1nc2ccccc2s1)c1cnccn1	1.7	-12	54*	53*	-7
CN(C)S(=O)(=O)c1ccc(C(=O)Nc2nc(-c3cccs3)cs2)cc1	1.1	1	40	24	36*
Cc1cc(C(=O)CSc2nnc(-c3cccc(F)c3)n2N)c(C)n1Cc1ccc2c(c1)OCO2	1.2	16	10	24	37*
O=C(Nc1ccc(NC(=O)C2CC2)nc1)c1ccco1	1.5	0	51*	20	10
Cc1csc(NC(=O)CSc2nnc(-c3ccoc3C)o2)n1	1.3	-2	30	61*	4
N=c1c2c(n(Cc3ccc(Cl)cc3)c3c1CCC3)CCC2	1	22	19	23	88*
CNC(=O)CC1C(=O)N(C)C(=S)N1NC(=O)c1ccc(Cl)cc1 (centres undefined)	1.1	x	x	x	x
COCCCn1cnc2oc3nc4ccccc4nc3c2c1=O	1.1	-44	34	50*	4
CN(CC1CCCO1)S(=O)(=O)c1ccc(C(=O)Nc2nc3cc4c(cc3s2)OCO4)cc1 (centres undefined)	1	18	-29	22	18
Cc1cccc(NC(=O)Cc2cccs2)n1	1.5	x	x	x	x
Oc1cccc2ccc(Nc3ccccn3)nc12	0.3	6	-3	11	72*
COc1ccc(CCC(=O)Nc2ccc3c(c2)OCCO3)cc1	1.3	4	-13	56*	1
O=C(CSc1nnc(-c2ccccc2)n1Cc1ccccc1)N1CCOCC1	1	9	-12	11	4
Cc1ccc(O)c(NC(=O)CCC2CCCCC2)c1	1.3	-7	38	31	39*
CCOC(=O)c1[nH]c(C)c(C(=O)Nc2ccc(F)cc2)c1C	1	6	-13	-8	8
COc1ccc(N(CC(=O)NCc2cccs2)S(=O)(=O)c2c(C)n[nH]c2C)cc1	1.3	0	6	5	0
CCOC(=O)C(NS(=O)(=O)c1ccc(Br)cc1)C(C)C (centres undefined)	1.1	6	-15	-1	x
COc1cc(C)c(S(=O)(=O)n2ccc(C)n2)cc1C	1.1	11	4	-4	x
Brc1ccc(-c2nnc(-c3cccc(Br)c3)o2)cc1	1.4	x	x	x	x
CCOC(=O)c1c(NC(=O)c2ccc(Cl)s2)sc(C)c1C	1.1	-13	-6	1	-7
C/C(N)=C(/C#N)C(=O)CSc1ccc2c(c1)OCCO2	1.2	-10	58*	-2	-9
SMILES	MT1-MMP txn act	HEK293 NFkB inh	SF-1 act	RORa activator	Jurkat viability
N#C/C(=C/c1ccc(N2CCCCCC2)o1)c1cccc(F)c1	1.8	x	x	x	x
COC(=O)[C@@H]1C[C@@]2(O)[C@H](O)[C@H](O)[C@H](O)C[C@H]2N1Cc1ccc(N2CCOCC2)cc1	1.1	x	x	x	x
COc1ccc(NC(=O)Cn2cccc2)cc1Cl	1	5	2	-5	7
O=C(Nc1ccc2c(c1)OCO2)c1cccs1	1.4	-10	61*	26	1
CCOc1ccc(-c2nnc(-c3ccco3)o2)cc1OCC	2.1*	6	42	22	-2
CCOC(=O)/C=C/S(=O)(=O)c1ccc(NC(C)=O)cc1	1.2	13	-15	-16	52*

Bioassay records (PubChem)
